8 molecules from article PMC12138108 (Acta Pharmaceutica Sinica. B, 2025) can be followed below.

In data set [1] the test system is 11 CpAMs-resistant mutant HBC (P25A, P25G, D29L, D29W, T33N, I105F, I105W, I105Y, T109A, V124W, V124F). Description: Degradation of CpAMs-resistant mutant HBC in transfected HepG2 cells. The settings on record: 18 h, HyT-S7 6, NVR 3-778 3, 3TC 1 μmol/L. The format is cell-based, Hepatitis B virus (HBV). The procedure, abridged:
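HepG2 cells at about 80% confluence were transfected with 0.25 µg plasmid. The pCMV-HBC-derived plasmids carried P25A, P25G, D29A/D29L, D29W, T33N, I105F, I105W, I105Y or T109A; pHBV1.3-derived plasmids carried V124F/V124W. At 6 h post-transfection, medium was replaced with fresh medium or test compound (6 µmol/L) or comparators (1–3 µmol/L) for 18 h. Intracellular core protein was detected by Western blot against a GAPDH/β-actin loading control, with chemiluminescence read-out.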

The subject of data set [2] is HBV DNA replication in HepAD38 cells. Description: In vitro anti-HBV assay in HepAD38 cells. It counts as cell-based, Hepatitis B virus (HBV). The following applies: reduction of HBV DNA by 50% in HepAD38 cells, qPCR, 4 days incubation (Table 2). The procedure, abridged: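 HepAD38 cells were plated overnight, then exposed to serially diluted test compound without tetracycline for 4 days. Cytoplasmic HBV core DNA was extracted and quantified by real-time PCR. EC50 is relative to mock-treated controls, calculated by the Reed & Muench method.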
(In general: Quantitative PCR measures a nucleic acid by following its amplification.)

Data set [3] concerns HepAD38 cells. Description: Cytotoxicity on HepAD38 cells by cytopathic effect. The format is cell-based, Human. An outline of the steps: (§1)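 HepAD38 cells (tetracycline-inducible HBV) were maintained in DMEM with 10% FBS, 1 µg/mL tetracycline and 400 µg/mL G-418. Cells were plated overnight, then given serial dilutions of test compound without tetracycline. Cytotoxicity was read by the cytopathic effect method. CC50 is the concentration cutting viability by 50%, calculated by the Reed & Muench method.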

Data set [4] is described as follows: Cytotoxicity on HepAD38 cells by cytopathic effect. It counts as cell-based, Human. The following applies: human, HepAD38 cells, CC50, reduction of viability of HepAD38 cells by 50%, CPE method (Table 2). The procedure, abridged: as §1
Data set [5] deals with HBV core protein (HBC) (Hepatitis B virus genotype D subtype ayw, UniProt P03146). Nature of the data set: HBC degradation in HepAD38 cells by Western blot. It counts as cell-based. The settings on record: for HBC degradation activity (Western blot): tet-, maximum non-toxic concentration, 72 h. (A western blot detects proteins with antibodies after separation by electrophoresis.)

[6] abbreviates: Hepatitis B virus, HePAD38, 96 h.

Regarding `Nc1ccn([C@@H]2CS[C@H](CO)O2)c(=O)n1` [3TC, lamivudine], the “degradation of 11 mutant types of HBC” value in data set [1] is listed as “neither NVR 3-778 nor 3TC showed any degradation effect”.
Consider “N^1-(Bicyclo[2.2.1]hept-2-en-1-ylmethyl)-N^6-(1-((2-fluoro-5-((3,4,5-trifluorophenyl)carbamoyl)phenyl)sulfonyl)piperidin-4-yl)adipamide [HyT-S12]”, for which, in data set [2], the EC50 (in general, the concentration at which the effect is half-maximal) was 0.22 µM. Also, the CC50 (commonly the concentration that lowers cell viability or growth by half) in data set [3] (reduction of viability of HepAD38 cells by 50%, CPE method (Table 2)) was 28.8 µM.
`O=C(CC1c2ccccc2-c2ccccc21)NCCOCC(=O)NC1CCN(S(=O)(=O)c2cc(C(=O)Nc3cc(F)c(F)c(F)c3)ccc2F)CC1` [HyT-S11, 3-((4-(2-(2-(2-(9H-Fluoren-9-yl)acetamido)ethoxy)acetamido)piperidin-1-yl)sulfonyl)-4-fluoro-N-(3,4,5-trifluorophenyl)benzamide]: the EC50 in data set [2] (setting [6]) was determined as 0.21 µM. The molecule further had a cytotoxic concentration (CC50) in data set [4] of 34.6 µM. In addition, the “HBC degradation activity (Western blot)” value in data set [5] is given as “still retains some degradation activity”.
For the molecule `NCCOCC(=O)NC1CCN(S(=O)(=O)c2cc(C(=O)Nc3cc(F)c(F)c(F)c3)ccc2F)CC1` [SP-O-7, 3-((4-(2-(2-Aminoethoxy)acetamido)piperidin-1-yl)sulfonyl)-4-fluoro-N-(3,4,5-trifluorophenyl)benzamide], the “HBC degradation (Western blot)” value in data set [5] (20 μmol/L, 24 h) is listed as “unable to induce degradation of HBC”.
In data set [2] (setting [6]), `O=C(COCCNC(=O)C(c1ccccc1)c1ccccc1)NC1CCN(S(=O)(=O)c2cc(C(=O)Nc3cc(F)c(F)c(F)c3)ccc2F)CC1` [HyT-S10, 3-((4-(2-(2-(2,2-Diphenylacetamido)ethoxy)acetamido)piperidin-1-yl)sulfonyl)-4-fluoro-N-(3,4,5-trifluorophenyl)benzamide] came in with an EC50 of 0.26 µM. The molecule further yielded a CC50 in data set [4] of 20 µM. In data set [5], the “HBC degradation activity (Western blot)” value was “still retains some degradation activity”.
Regarding `CC(C)(C)OC(=O)/N=C(\NCCC[C@H](NC(=O)OC(C)(C)C)C(=O)NCCOCC(=O)NC1CCN(S(=O)(=O)c2cc(C(=O)Nc3cc(F)c(F)c(F)c3)ccc2F)CC1)NC(=O)OC(C)(C)C` [HyT-S15, 2-Methylpropan-2-yl {[(6E,11S)-18-({1-[(2-fluoro-5-{[(3,4,5-trifluorophenyl)amino]carbonyl}phenyl)dioxo-λ6-sulfanyl]hexahydropyridin-4-yl}amino)-2,2-dimethyl-11-({[(2-methylprop-2-yl)oxy]carbonyl}amino)-4,12,18-trioxo-3,16-dioxa-5,7,13-triazaoctadecan-6-ylidene]amino}methanoate], in data set [2] (setting [6]), a half-maximal response (EC50) required 0.45 µM. Moreover, the midpoint of cytotoxicity in data set [4], the CC50, lay at 60 µM. Besides, in data set [3] (HepAD38 cells, concentration used in the degradation test), the “maximum non-toxic concentration by CPE method” value is 20 µmol/L. Besides, the “HBC degradation activity (Western blot)” value in data set [5] is “still retains some degradation activity”.
In data set [2] (setting [6]), `CC(C)Cc1ccc([C@H](C)C(=O)NCCOCC(=O)NC2CCN(S(=O)(=O)c3cc(C(=O)Nc4cc(F)c(F)c(F)c4)ccc3F)CC2)cc1` [HyT-S13, (S)-4-Fluoro-3-((4-(2-(2-(2-(4-isobutylphenyl)propanamido)ethoxy)acetamido)piperidin-1-yl)sulfonyl)-N-(3,4,5-trifluorophenyl)benzamide] registered an EC50 of 0.59 µM. The molecule also registered a 50% cytotoxic concentration (CC50) in data set [4] of 11.6 µM. In addition, the “HBC degradation activity (Western blot)” value in data set [5] is listed as “still retains some degradation activity”.
The matching figures for `CC(C)[C@@H]1CC[C@@H](C)C[C@H]1OCC(=O)NCCOCC(=O)NC1CCN(S(=O)(=O)c2cc(C(=O)Nc3cc(F)c(F)c(F)c3)ccc2F)CC1` [HyT-S14, 4-Fluoro-3-((4-(2-(2-(2-(((1R,2S,5R)-2-isopropyl-5-methylcyclohexyl)oxy)acetamido)ethoxy)acetamido)piperidin-1-yl)sulfonyl)-N-(3,4,5-trifluorophenyl)benzamide]: 0.29 µM, 11.6 µM and “still retains some degradation activity”.
